Screening data from PubChem.
GalR3 antagonist – human GalR3 antagonism; O60755; actives 0.44% (n = 360,000); HEK293 GalR3-CNG cAMP membrane potential fluorescence; galR3 body fused to GalR1 C-terminus; inhibition, % at 3 µM;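 active = inhibition above the screen-wide average plus 3 SD, cut at about 13% in these data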;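 note: forskolin and galanin both at EC90 stimulate the cells; cAMP rise reported by CNG channel membrane potential dye signal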
Target sequence (O60755 1-299 limits assumed): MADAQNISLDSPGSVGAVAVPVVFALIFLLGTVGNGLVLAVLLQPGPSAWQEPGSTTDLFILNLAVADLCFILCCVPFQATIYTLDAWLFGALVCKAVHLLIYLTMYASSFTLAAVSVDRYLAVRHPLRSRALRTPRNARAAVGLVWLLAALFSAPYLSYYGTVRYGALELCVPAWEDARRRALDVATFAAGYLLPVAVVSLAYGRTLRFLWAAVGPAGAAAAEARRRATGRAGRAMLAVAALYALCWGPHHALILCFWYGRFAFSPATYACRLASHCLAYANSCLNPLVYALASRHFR
697 NFkB inh – inhibitors of the PMA/ionomycin-induced NF-kB reporter in 697 B cells | 697 B-cell NF-kB luciferase reporter, 16 h | inhibition, % at 4 µM | actives 0.33% (n = 330,000); in the data active = inhibition above about 35%
Jurkat NFkB inh – lowers PMA/ionomycin-induced NF-kB signal in Jurkat cells; inhibition, % at 4 µM; PMA/ionomycin-induced NF-kB luciferase reporter, luminescence; AID 435003; actives 0.53% (n = 330,000); in the data active = inhibition above about 50%
JMJD2C inh – blocks human GASC-1 demethylase activity; GST-JMJD2C(1-420) H3K9me3 demethylation, DELFIA europium; inhibition, % at 2.35 µM; actives 0.069% (n = 330,000); AID 2099;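 active = more than half of a compound's replicate wells show inhibition beyond 50%, single wells judged on their own value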;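 note: signal counts dimethyl H3K9 product captured on neutravidin plate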
Target sequence (Q9H3R0 1-420 limits assumed): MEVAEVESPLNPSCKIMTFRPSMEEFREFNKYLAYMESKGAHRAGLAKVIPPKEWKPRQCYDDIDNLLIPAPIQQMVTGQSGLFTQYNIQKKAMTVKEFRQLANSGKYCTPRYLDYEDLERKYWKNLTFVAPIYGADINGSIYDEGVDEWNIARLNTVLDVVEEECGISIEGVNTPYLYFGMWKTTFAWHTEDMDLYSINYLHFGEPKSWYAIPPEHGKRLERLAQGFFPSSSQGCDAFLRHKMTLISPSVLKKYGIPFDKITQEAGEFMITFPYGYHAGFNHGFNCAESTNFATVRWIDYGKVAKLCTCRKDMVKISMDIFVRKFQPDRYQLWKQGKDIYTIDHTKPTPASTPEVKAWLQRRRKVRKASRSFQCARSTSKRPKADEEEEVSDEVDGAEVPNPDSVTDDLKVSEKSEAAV
NR2E3 ag-1 – agonists of human nuclear receptor NR2E3. AID 2300. actives 0.12% (n = 320,000). inhibition of corepressor binding, % at 4.78 µM. GST-NR2E3/biotin-RetCOR TR-FRET, 1536-well;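 active = percent inhibition above the cutoff of mean plus 3 SD of all tested compounds, set per screening campaign, cut at about 20% in these data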
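System: GST-tagged NR2E3 plus biotinylated RetCOR corepressor; Amount: 1.35 nM GST-tagged NR2E3 final; Dosing: single nominal compound dose of 4.8 µM; Schedule: 5 h incubation at 4 °C; Technique: TR-FRET with europium anti-GST and streptavidin-D2, 340 nm excitation; Controls: biotin wells as high control, 0.6% DMSO wells as low control.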
NR2E3 ag-2 – activates human NR2E3 receptor | actives 0.35% (n = 360,000) | Q9Y5X4 | inhibition of corepressor binding, % at 3.98 µM | CHO-S Gal4-NCOR/VP16-NR2E3 two-hybrid, luciferase;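 active = inhibition above the mean of all tested compounds plus 3 SD, cut at about 70% in these data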;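 note: higher means lower luciferase signal from less NR2E3 corepressor binding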
Jurkat NFkB conf – lowers PMA/ionomycin-induced NF-kB signal in Jurkat cells. shares compounds with Jurkat NFkB inh. AID 435020. inhibition, % at 4 µM. actives 27% (n = 2,700). Jurkat NF-kB luciferase, 16 h;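 active = inhibition reaching about 45% at 4 µM in either replicate, limit read from the data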
697 NFkB conf – lowers PMA/ionomycin-induced NF-kB signal in 697 B cells | shares compounds with 697 NFkB inh | 697 B-cell NF-kB luciferase, 16 h | inhibition, % at 4 µM | actives 35% (n = 2,000) | AID 449746; in the data active = inhibition mostly above about 28%, no sharp cut-off; inactive = mostly below about 22%
Hits are given with their value. Most compounds without a hit are left out; they make up all but 1.5% or so of the library.

For COc1ccc(CCNC(=O)CCCc2ccccc2)cc1OC the results were GalR3 antagonist inactive, 697 NFkB inh inactive, Jurkat NFkB inh inactive, JMJD2C inh inactive, NR2E3 ag-1 inactive and NR2E3 ag-2 inactive.
`O=c1cc(-c2ccc(O)c(O)c2)oc2ccc3ccccc3c12` gave GalR3 antagonist inactive, 697 NFkB inh inactive, Jurkat NFkB inh inactive, NR2E3 ag-2 inactive and 697 NFkB conf inactive.
`COc1cc(C(=O)COC(=O)c2c(C)noc2C)cc(OC)c1OC` gave GalR3 antagonist inactive, 697 NFkB inh inactive, Jurkat NFkB inh inactive, JMJD2C inh inactive, NR2E3 ag-2 inactive and Jurkat NFkB conf inactive.
For COC(=O)C1CC2(C(=O)OC)CC(C(=O)OC)(CC(C(=O)OC)C2=O)C1=O (stereo not drawn) the results were GalR3 antagonist inactive and NR2E3 ag-2 inactive.
Screening CC(C)CCn1cnc2c(sc3nc4c(cc32)CSC(C)(C)C4)c1=O returned GalR3 antagonist inactive, 697 NFkB inh inactive, Jurkat NFkB inh inactive, JMJD2C inh inactive, NR2E3 ag-1 inactive, NR2E3 ag-2 inactive, Jurkat NFkB conf inactive and 697 NFkB conf inactive.
`CC1=NNC(=O)/C1=C\c1cn(-c2ccccc2)nc1-c1ccc(Cl)cc1` gave GalR3 antagonist 21, 697 NFkB inh 37, Jurkat NFkB inh 95, JMJD2C inh inactive, NR2E3 ag-1 inactive, NR2E3 ag-2 inactive, Jurkat NFkB conf 46 and 697 NFkB conf inactive.
For Brc1ccc(-c2nnc(-c3ccccc3Br)o2)cc1 the results were GalR3 antagonist inactive, 697 NFkB inh inactive, Jurkat NFkB inh inactive, JMJD2C inh inactive, NR2E3 ag-1 inactive, NR2E3 ag-2 inactive, Jurkat NFkB conf inactive and 697 NFkB conf inactive.
CCOc1ccc(N(C)S(=O)(=O)c2ccc(-c3cc(C)no3)s2)cc1 was read as GalR3 antagonist inactive, 697 NFkB inh inactive, Jurkat NFkB inh 58, JMJD2C inh inactive, NR2E3 ag-1 inactive, NR2E3 ag-2 inactive and Jurkat NFkB conf 52.
For Cc1cccc(S(=O)(=O)Nc2ccc(-c3nc4ccc(C)cc4s3)cc2)c1 the results were GalR3 antagonist inactive, 697 NFkB inh inactive, Jurkat NFkB inh inactive, JMJD2C inh inactive, NR2E3 ag-1 inactive, NR2E3 ag-2 inactive and Jurkat NFkB conf inactive.
`CCN(CC)CCN1C(=O)/C(=C\c2ccc(Cl)c([N+](=O)[O-])c2)SC1=Nc1ccc(OC)cc1` gave GalR3 antagonist inactive, 697 NFkB inh inactive, Jurkat NFkB inh inactive, JMJD2C inh inactive, NR2E3 ag-1 inactive and NR2E3 ag-2 inactive.
For Clc1ncccc1-c1nnn(-c2ccccc2)n1 the results were GalR3 antagonist inactive, 697 NFkB inh inactive, Jurkat NFkB inh inactive, JMJD2C inh inactive, NR2E3 ag-1 inactive and NR2E3 ag-2 inactive.
`COc1ccc(-c2ccc3ccccc3n2)cc1` gave GalR3 antagonist inactive, 697 NFkB inh inactive, Jurkat NFkB inh inactive, JMJD2C inh inactive, NR2E3 ag-1 inactive, NR2E3 ag-2 inactive, Jurkat NFkB conf inactive and 697 NFkB conf inactive.
`COc1ccc(/C=C/c2cc(-c3ccc(C)cc3)o[n+]2C)cc1` gave GalR3 antagonist inactive, 697 NFkB inh 93, Jurkat NFkB inh 61, JMJD2C inh inactive, NR2E3 ag-1 inactive, NR2E3 ag-2 inactive, Jurkat NFkB conf 52 and 697 NFkB conf 41.
c1cnc(SCCOc2ccc3c(c2)CCC3)nc1 was read as GalR3 antagonist inactive, 697 NFkB inh inactive, Jurkat NFkB inh inactive, JMJD2C inh inactive, NR2E3 ag-1 inactive, NR2E3 ag-2 inactive and Jurkat NFkB conf inactive.
For CCOc1ccc(-n2c(-c3ccc(OC)cc3)c[n+]3c2CCCCC3)cc1 the results were GalR3 antagonist 56, 697 NFkB inh 57, Jurkat NFkB inh 73, NR2E3 ag-1 inactive, NR2E3 ag-2 inactive, Jurkat NFkB conf 58 and 697 NFkB conf 65.
O=C1CCCc2nc3c(cc21)C(O)Oc1c-3ccc2ccccc12 (stereo not drawn) was read as GalR3 antagonist inactive, 697 NFkB inh inactive, Jurkat NFkB inh inactive, JMJD2C inh inactive, NR2E3 ag-1 inactive, NR2E3 ag-2 inactive and Jurkat NFkB conf inactive.
Screening O=c1cc(-c2ccccc2)oc2ccc3ccccc3c12 returned GalR3 antagonist inactive and NR2E3 ag-2 inactive.
CCOc1ccc(S(=O)(=O)/N=C(/Nc2ccc(C)c(S(=O)(=O)N3CCOCC3)c2)c2ccccc2)cc1 was read as GalR3 antagonist inactive, 697 NFkB inh inactive, Jurkat NFkB inh inactive, JMJD2C inh inactive and NR2E3 ag-2 inactive.
Nc1ccc2oc(-c3cccc(Br)c3)nc2c1 was read as 697 NFkB inh inactive, Jurkat NFkB inh inactive, JMJD2C inh inactive, NR2E3 ag-1 inactive, NR2E3 ag-2 inactive and Jurkat NFkB conf inactive.
Screening CCC(C)(C)c1ccc(OCCCC[n+]2ccc(C)cc2)c(C(C)(C)CC)c1 returned GalR3 antagonist inactive, 697 NFkB inh 81.3, Jurkat NFkB inh 53.8, JMJD2C inh inactive, NR2E3 ag-1 inactive, Jurkat NFkB conf 55.1 and 697 NFkB conf 44.4.
For COc1ccc(C(=O)N2CCCC(CCC(=O)NCc3ccccc3F)C2)c(OC)n1 (stereo not drawn) the results were GalR3 antagonist inactive, 697 NFkB inh inactive, Jurkat NFkB inh inactive, JMJD2C inh inactive, NR2E3 ag-1 inactive and NR2E3 ag-2 inactive.
Cc1ccc(C2=NNC(c3cccc(F)c3)S2)cc1 (stereo not drawn) was read as GalR3 antagonist inactive, 697 NFkB inh inactive, Jurkat NFkB inh inactive, JMJD2C inh inactive, NR2E3 ag-1 inactive, NR2E3 ag-2 inactive and Jurkat NFkB conf inactive.
CCCn1c(N)c(C(=O)CSc2nc3ccccc3s2)c(=O)[nH]c1=O was read as GalR3 antagonist inactive, 697 NFkB inh inactive, Jurkat NFkB inh inactive, JMJD2C inh inactive, NR2E3 ag-1 inactive, NR2E3 ag-2 inactive and 697 NFkB conf inactive.
`Cc1ccc(C)c(NC(=O)C(Sc2ncnc3ccccc23)c2ccccc2)c1` (stereo not drawn) gave 697 NFkB inh inactive, Jurkat NFkB inh inactive, JMJD2C inh inactive, NR2E3 ag-1 inactive and NR2E3 ag-2 inactive.
For CSc1nnc(-c2sc3cc(C(F)(F)F)cnc3c2-c2ccccc2)n1C the results were GalR3 antagonist inactive, 697 NFkB inh inactive, Jurkat NFkB inh 56, JMJD2C inh inactive, NR2E3 ag-1 inactive, NR2E3 ag-2 inactive and Jurkat NFkB conf inactive.
`O=C(Nc1ccc2c(c1)CCC2)c1ccccc1Br` gave GalR3 antagonist inactive, 697 NFkB inh inactive, Jurkat NFkB inh inactive, JMJD2C inh inactive, NR2E3 ag-1 inactive, NR2E3 ag-2 inactive and Jurkat NFkB conf inactive.
For NC(=O)c1ccccc1NC(=O)/C=C/c1ccc(Cl)cc1 the results were GalR3 antagonist inactive, 697 NFkB inh inactive, Jurkat NFkB inh inactive, JMJD2C inh inactive, NR2E3 ag-1 inactive, NR2E3 ag-2 inactive and Jurkat NFkB conf inactive.
